Measured values: ChEMBL document CHEMBL4477216, “Discovery and Optimization of Small Molecule Splicing Modifiers of Survival Motor Neuron 2 as a Treatment for Spinal Muscular Atrophy” (J Med Chem, 2016)

Experiments:
[1] = Apparent permeability in human Caco2 cells; assay type: ADME, cell-based; details: Caco-2
In short: (§1)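 Bidirectional permeability was measured across a Caco-2 cell monolayer. Papp was reported, and efflux was expressed as the B-A/A-B ratio.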

[2] = Efflux ratio of apparent permeability from basolateral to apical over apical to basolateral side in human Caco2 cells; assay type: ADME, cell-based; details: Caco-2; in short: as §1
[3] = Protein binding in human plasma; assay type: ADME, cell-free; details: read-out: PPB (converted)
[4] = AUC (0 to 6 hrs) in Sprague-Dawley rat at 10 mg/kg, po; assay type: ADME, organism-based; design: dose 10 mg/kg, time < 6 hr, route oral; details: in vivo
In short: (§2)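 Male Sprague-Dawley rats got a single oral 10 mg/kg dose as a suspension in 0.5% hydroxypropyl methylcellulose with 0.1% Tween-80. Plasma was sampled at several time points up to 6 h post dose to give AUC0-6h. Total brain concentration was taken at 6 h to give the brain/plasma ratio.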

[5] = Ratio of drug level in brain to plasma of Sprague-Dawley rat at 10 mg/kg, po measured at 6 hrs; assay type: ADME, organism-based; details: brain and plasma, read-out: BPR; in short: as §2
[6] = AUC (0 to 24 hrs) in FVB.Cg-Tg(SMN2 delta 7 exon)4299Ahmb Tg(SMN2)89Ahmb Smn1tm1Msd/J mouse at 10 mg/kg, ip; assay type: ADME, organism-based; design: dose 10 mg/kg, time < 24 hr, route intraperitoneal; details: in vivo
In short: (§3)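 Single 10 mg/kg IP dose given on postnatal day 9 to neonatal mice. Vehicle was 100% DMSO solution (2.5 mL/kg). Plasma and brain drug levels were measured, giving plasma AUC0-24h and the brain/plasma ratio.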

[7] = Ratio of drug level in brain to plasma of FVB.Cg-Tg(SMN2 delta 7 exon)4299Ahmb Tg(SMN2)89Ahmb Smn1tm1Msd/J mouse at 10 mg/kg, ip; assay type: ADME, organism-based; details: brain and plasma, read-out: BPR; in short: as §3
Mus musculus [8] = assay: In vivo inhibition of mRNA splicing of human SMN2 exon 7 in FVB.Cg-Tg(SMN2 delta 7 exon)4299Ahmb Tg(SMN2)89Ahmb Smn1tm1Msd/J mouse assessed as median survival time at 0.3 mg/kg/day, ip administered on postnatal day 3 to day 23 (reference value: 14 days); assay type: functional
Mus musculus [9] = assay: In vivo inhibition of mRNA splicing of human SMN2 exon 7 in FVB.Cg-Tg(SMN2 delta 7 exon)4299Ahmb Tg(SMN2)89Ahmb Smn1tm1Msd/J mouse assessed as median survival time at 2 mg/kg/day, po bid administered on postnatal day 24 (reference value: 14 days); assay type: functional
Mus musculus [10] = assay: In vivo inhibition of mRNA splicing of human SMN2 exon 7 in FVB.Cg-Tg(SMN2 delta 7 exon)4299Ahmb Tg(SMN2)89Ahmb Smn1tm1Msd/J mouse assessed as increase in SMN protein level in brain administered as ip qd on postnatal day 3 to day 9 by HTRF assay; assay type: functional, organism-based
In short: (§4)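 Homozygous Δ7 SMA mice were dosed IP once daily from PND3 to PND9 with compound or vehicle (100% DMSO solution, 2.5 mL/kg). Brain, spinal cord and quadriceps were homogenized in RIPA buffer with protease inhibitors. SMN was read by HTRF (anti-SMN d2 and Kryptate antibodies, overnight rt, 665/620 nm) and normalized to BCA total protein. Values are % change versus vehicle ±SD; 5-11 mice per group.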

Mus musculus [11] = assay: In vivo inhibition of mRNA splicing of human SMN2 exon 7 in FVB.Cg-Tg(SMN2 delta 7 exon)4299Ahmb Tg(SMN2)89Ahmb Smn1tm1Msd/J mouse assessed as increase in SMN protein level in spinal cord administered as ip qd on postnatal day 3 to day 9 by HTRF assay; assay type: functional, organism-based; in short: as §4
Mus musculus [12] = assay: In vivo inhibition of mRNA splicing of human SMN2 exon 7 in FVB.Cg-Tg(SMN2 delta 7 exon)4299Ahmb Tg(SMN2)89Ahmb Smn1tm1Msd/J mouse assessed as increase in SMN protein level in quadriceps administered as ip qd on postnatal day 3 to day 9 by HTRF assay; assay type: functional, organism-based; in short: as §4
Mus musculus [13] = assay: In vivo inhibition of mRNA splicing of human SMN2 exon 7 in po dosed FVB.Cg-Tg(SMN2 delta 7 exon)4299Ahmb Tg(SMN2)89Ahmb Smn1tm1Msd/J mouse assessed as increase in survival time administered as bid on postnatal day 24; assay type: functional, organism-based
In short: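 Δ7 SMA mice were dosed IP once daily from PND3 to PND23 with compound or vehicle in DMSO (2.5 mL/kg). From PND24 dosing was oral, twice daily, in 0.5% HPMC/0.1% Tween-80 at a higher daily dose. Survivors were counted daily to give median survival time and the fraction alive at study end.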

Mus musculus [14] = assay: In vivo inhibition of mRNA splicing of human SMN2 exon 7 in FVB.Cg-Tg(SMN2 delta 7 exon)4299Ahmb Tg(SMN2)89Ahmb Smn1tm1Msd/J mouse assessed as increase in SMN protein level in brain at 0.1 mg/kg, ip qd administered on postnatal day 3 to day 9 by HTRF assay relative to control; assay type: functional; design: scale not given: the % may be the effect or the level left; in short: as §4
Mus musculus [15] = assay: In vivo inhibition of mRNA splicing of human SMN2 exon 7 in FVB.Cg-Tg(SMN2 delta 7 exon)4299Ahmb Tg(SMN2)89Ahmb Smn1tm1Msd/J mouse assessed as increase in SMN protein level in brain at 0.3 mg/kg, ip qd administered on postnatal day 3 to day 9 by HTRF assay relative to control; assay type: functional; design: scale not given: the % may be the effect or the level left; in short: as §4
Mus musculus [16] = assay: In vivo inhibition of mRNA splicing of human SMN2 exon 7 in FVB.Cg-Tg(SMN2 delta 7 exon)4299Ahmb Tg(SMN2)89Ahmb Smn1tm1Msd/J mouse assessed as increase in SMN protein level in spinal cord at 0.1 mg/kg, ip qd administered on postnatal day 3 to day 9 by HTRF assay relative to control; assay type: functional; design: scale not given: the % may be the effect or the level left; in short: as §4
Mus musculus [17] = assay: In vivo inhibition of mRNA splicing of human SMN2 exon 7 in FVB.Cg-Tg(SMN2 delta 7 exon)4299Ahmb Tg(SMN2)89Ahmb Smn1tm1Msd/J mouse assessed as increase in SMN protein level in spinal cord at 0.3 mg/kg, ip qd administered on postnatal day 3 to day 9 by HTRF assay relative to control; assay type: functional; design: scale not given: the % may be the effect or the level left; in short: as §4
Mus musculus [18] = assay: In vivo inhibition of mRNA splicing of human SMN2 exon 7 in FVB.Cg-Tg(SMN2 delta 7 exon)4299Ahmb Tg(SMN2)89Ahmb Smn1tm1Msd/J mouse assessed as increase in SMN protein level in quadriceps at 0.1 mg/kg, ip qd administered on postnatal day 3 to day 9 by HTRF assay relative to control; assay type: functional; design: scale not given: the % may be the effect or the level left; in short: as §4
Mus musculus [19] = assay: In vivo inhibition of mRNA splicing of human SMN2 exon 7 in FVB.Cg-Tg(SMN2 delta 7 exon)4299Ahmb Tg(SMN2)89Ahmb Smn1tm1Msd/J mouse assessed as increase in SMN protein level in quadriceps at 0.3 mg/kg, ip qd administered on postnatal day 3 to day 9 by HTRF assay relative to control; assay type: functional; design: scale not given: the % may be the effect or the level left; in short: as §4
Mus musculus [20] = assay: In vivo inhibition of mRNA splicing of human SMN2 exon 7 in ip dosed FVB.Cg-Tg(SMN2 delta 7 exon)4299Ahmb Tg(SMN2)89Ahmb Smn1tm1Msd/J mouse assessed as increase in survival time administered as qd on postnatal day 3 to 23

Structure (SMILES) | Papp [1] [×10⁻⁶ cm/s] | efflux ratio [2] | fraction unbound [3] | AUC(0-t) at 6 h [4] [ng·h/mL] | Kp at 6 h [5] | AUC(0-t) at 24 h [6] [ng·h/mL] | Kp [7] | MST (Mus musculus [8]) [days] | MST (Mus musculus [9]) [days] | Activity (Mus musculus [10]) | Activity (Mus musculus [11]) | Activity (Mus musculus [12]) | Activity (Mus musculus [13]) | Activity (Mus musculus [14]) [%] | Activity (Mus musculus [15]) [%] | Activity (Mus musculus [16]) [%] | Activity (Mus musculus [17]) [%] | Activity (Mus musculus [18]) [%] | Activity (Mus musculus [19]) [%] | Activity (Mus musculus [20])
Cc1cn2cc(-c3cc4ccc(N5CCN(C)CC5)cc4c(=O)o3)nc2c(C)n1 | 1.2 | 1.3 | 0.07 | 790 | 11 | 5000 | 17 | >100 | >100 | Dose-dependent effect | Dose-dependent effect | Dose-dependent effect | Dose-dependent effect | 66 | 114 | 35 | 98 | 14 | 83 | Dose-dependent effect
CCN1CCN(c2ccc3cc(-c4cn5cc(C)nc(C)c5n4)c(=O)oc3c2)C[C@@H]1C | 1.2 | 1.9 | 0.04 | 1100 | 19 | 3600 | 18 | >55 | >55 | Dose-dependent effect | Dose-dependent effect | Dose-dependent effect | Dose-dependent effect | 115 | 194 | 92 | 164 | 154 | 147 | Dose-dependent effect
Cc1cn2nc(-c3cc(=O)n4cc(N5CCN(C)CC5)ccc4n3)cc2c(C)n1 | 7.5 | 1.7 | 0.2 | 2100 | 1.6 | 6900 | 2.9 | – | – | Dose-dependent effect | Dose-dependent effect | Dose-dependent effect | Dose-dependent effect | 43 | 61 | 26 | 67 | 6 | 33 | Dose-dependent effect
